Measurements reported in ChEMBL document CHEMBL1156936, “2,3-Diamino acid modifying 3S-tetrahydroisoquinoline-3-carboxylic acids: leading to a class of novel agents with highly unfolded conformation, selective in vitro anti-platelet aggregation and potent in vivo anti-thrombotic activity” (Bioorg Med Chem, 2010).
Square brackets hold non-standard residues; d marks the D form. Peptide text beside a SMILES is read from it. Tic = O=C(O)[C@@H]1Cc2ccccc2CN1

Assays:
Rattus norvegicus [1] = test: Antithrombotic activity in Wistar rat assessed as reduction of thrombus weight at 15 umol/kg, iv; format: functional
Method in brief: (§1)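 Male Wistar rats (250–300 g) with an arteriovenous shunt: a polyethylene tube holding a thread joins the right carotid artery to the left jugular vein. Heparin sodium is injected through the tube, then vehicle (NS) or drug dissolved in NS and kept on ice. Blood flows for 15 min, and the wet thrombus on the thread is weighed. Analysis by ANOVA.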

Platelet [2] = test: Inhibition of arachidonic acid-induced pig platelet aggregation measured for 5 mins; format: functional, cell-based; conditions: Sus scrofa
Rattus norvegicus [3] = test: Antithrombotic activity in iv dosed Wistar rat assessed as reduction of thrombus weight; format: functional, organism-based; method in brief: as §1
Rattus norvegicus [4] = test: Antithrombotic activity in Wistar rat assessed as reduction of thrombus weight at 3 nmol/kg, iv; format: functional; method in brief: as §1
Rattus norvegicus [5] = test: Antithrombotic activity in Wistar rat assessed as reduction of thrombus weight at 30 nmol/kg, po; format: functional
Method in brief: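 Drug in NS (or NS alone, 0.6 ml) is given orally to male Wistar rats (250–300 g), then pentobarbital sodium 80.0 mg/kg ip. Thirty min later the right carotid artery and left jugular vein are exposed and joined by a heparinized thread-containing shunt. Blood flows for 15 min, and the wet thrombus is weighed. n=12; analysis by ANOVA.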

Platelet [6] = test: Inhibition of adenosine diphosphate-induced pig platelet aggregation measured for 5 mins; format: functional, cell-based; conditions: Sus scrofa
Rattus norvegicus [7] = test: Antithrombotic activity in Wistar rat assessed as reduction of thrombus weight at 30 nmol/kg, iv; format: functional; method in brief: as §1
Rattus norvegicus [8] = test: Antithrombotic activity in Wistar rat assessed as reduction of thrombus weight at 0.3 nmol/kg, iv; format: functional; method in brief: as §1
Platelet [9] = test: Inhibition of platelet activating factor-induced pig platelet aggregation measured for 5 mins; format: functional, cell-based; conditions: Sus scrofa
Platelet [10] = test: Inhibition of thrombin-induced pig platelet aggregation measured for 5 mins; format: functional, cell-based; conditions: Sus scrofa
Method in brief: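 Pig blood spun at 1000g for 10 min to give PRP and at 1500g for 10 min to give PPP. Platelets adjusted to 2×10⁸/ml with autologous PPP, and 0.5 ml is pre-mixed with NS or drug at six tenfold-spaced final concentrations. After baseline the agonist is added (thrombin final 0.1 U/ml). Optical aggregation is read at 37 °C for 5 min. Peak height is taken as maximal aggregation, and % inhibition is calculated against NS. Run in sextuplicate; IC50 from the concentration–inhibition curve.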

Rattus norvegicus [11] = test: Antithrombotic activity in Wistar rat assessed as reduction of thrombus weight at 0.03 nmol/kg, iv; format: functional; method in brief: as §1
Rattus norvegicus [12] = test: Antithrombotic activity in Wistar rat assessed as reduction of thrombus weight at 165 umol/kg, iv; format: functional; method in brief: as §1

With O=C(O)[C@@H]1Cc2ccccc2CN1 the Activity (Rattus norvegicus [1]) was 21.52 mg.
With C[C@H](N)C(=O)N1Cc2ccccc2C[C@H]1C(=O)N[C@@H](C)C(=O)O the IC50 (Platelet [2]) was 8.73 nM, the Activity (Rattus norvegicus [3]) was “Dose-dependent effect” and the Activity (Rattus norvegicus [4]) was 23.35 mg. It also gave an Activity (Rattus norvegicus [5]) of 18.89 mg, an IC50 (Platelet [6]) of 2.36 nM and an Activity (Rattus norvegicus [7]) of 17.12 mg. For the same molecule, the Activity (Rattus norvegicus [8]) was 29.77 mg, the IC50 (Platelet [9]) was 5.6 nM and the IC50 (Platelet [10]) was 9.48 nM.
In the case of N=C(N)NCCC[C@H](NC(=O)[C@@H]1Cc2ccccc2CN1C(=O)[C@@H](N)CCCNC(=N)N)C(=O)O (H-Arg-[Tic]-Arg-OH), the IC50 (Platelet [2]) is reported as 9.17 nM, the Activity (Rattus norvegicus [3]) is reported as “Dose-dependent effect” and the Activity (Rattus norvegicus [4]) is reported as 16.29 mg. For the same molecule, the Activity (Rattus norvegicus [5]) was 15.15 mg, the IC50 (Platelet [6]) was 3.15 nM and the Activity (Rattus norvegicus [7]) was 10.61 mg. For the same molecule, the Activity (Rattus norvegicus [11]) was 19.71 mg, the IC50 (Platelet [9]) was 6.07 nM and the IC50 (Platelet [10]) was 9.87 nM.
With NC(=O)C[C@H](NC(=O)[C@@H]1Cc2ccccc2CN1C(=O)[C@@H](N)CC(N)=O)C(=O)O (H-Asn-[Tic]-Asn-OH) the IC50 (Platelet [2]) was 8.28 nM, the Activity (Rattus norvegicus [5]) was 16.88 mg and the IC50 (Platelet [6]) was 3.07 nM. For the same molecule, the Activity (Rattus norvegicus [7]) was 17.95 mg, the IC50 (Platelet [9]) was 5.39 nM and the IC50 (Platelet [10]) was 8.43 nM.
For N[C@@H](CC(=O)O)C(=O)N1Cc2ccccc2C[C@H]1C(=O)N[C@@H](CC(=O)O)C(=O)O (H-Asp-[Tic]-Asp-OH), the IC50 (Platelet [2]) was 9.55 nM, the IC50 (Platelet [6]) was 3.48 nM and the Activity (Rattus norvegicus [7]) was 20.49 mg. For the same molecule, the IC50 (Platelet [9]) was 4.37 nM and the IC50 (Platelet [10]) was 11.1 nM.
N[C@@H](CS)C(=O)N1Cc2ccccc2C[C@H]1C(=O)N[C@@H](CS)C(=O)O (H-Cys-[Tic]-Cys-OH) was tested, and the IC50 (Platelet [2]) was 8.18 nM, the IC50 (Platelet [6]) was 3.26 nM and the Activity (Rattus norvegicus [7]) was 19.35 mg. It also gave an IC50 (Platelet [9]) of 6.32 nM and an IC50 (Platelet [10]) of 9.64 nM.
For NC(=O)CC[C@H](NC(=O)[C@@H]1Cc2ccccc2CN1C(=O)[C@@H](N)CCC(N)=O)C(=O)O (H-Gln-[Tic]-Gln-OH), the IC50 (Platelet [2]) was 8.37 nM, the Activity (Rattus norvegicus [5]) was 18.23 mg and the IC50 (Platelet [6]) was 2.55 nM. The Activity (Rattus norvegicus [7]) was 18.13 mg, the IC50 (Platelet [9]) was 5.72 nM and the IC50 (Platelet [10]) was 9.13 nM.
N[C@@H](CCC(=O)O)C(=O)N1Cc2ccccc2C[C@H]1C(=O)N[C@@H](CCC(=O)O)C(=O)O (H-Glu-[Tic]-Glu-OH) gave an IC50 (Platelet [2]) of 9.86 nM, an IC50 (Platelet [6]) of 2.19 nM and an Activity (Rattus norvegicus [7]) of 18.95 mg. The IC50 (Platelet [9]) was 4.19 nM and the IC50 (Platelet [10]) was 10.3 nM.
Work on NCC(=O)N1Cc2ccccc2C[C@H]1C(=O)NCC(=O)O (H-Gly-[Tic]-Gly-OH) yielded an IC50 (Platelet [2]) of 7.95 nM, an IC50 (Platelet [6]) of 2.44 nM and an Activity (Rattus norvegicus [7]) of 25.2 mg. For the same molecule, the IC50 (Platelet [9]) was 5.15 nM and the IC50 (Platelet [10]) was 10.6 nM.
In the case of N[C@@H](Cc1c[nH]cn1)C(=O)N1Cc2ccccc2C[C@H]1C(=O)N[C@@H](Cc1cnc[nH]1)C(=O)O (H-His-[Tic]-His-OH), the IC50 (Platelet [2]) is reported as 9.38 nM, the IC50 (Platelet [6]) is reported as 2.84 nM and the Activity (Rattus norvegicus [7]) is reported as 20.91 mg. The IC50 (Platelet [9]) was 5.57 nM and the IC50 (Platelet [10]) was 10 nM.
CC[C@H](C)[C@H](N)C(=O)N1Cc2ccccc2C[C@H]1C(=O)N[C@H](C(=O)O)[C@@H](C)CC (H-Ile-[Tic]-Ile-OH) was tested, and the IC50 (Platelet [2]) was 8.92 nM, the IC50 (Platelet [6]) was 2.89 nM and the Activity (Rattus norvegicus [7]) was 24.3 mg. It also gave an IC50 (Platelet [9]) of 5.64 nM and an IC50 (Platelet [10]) of 11.3 nM.
Molecule CC(C)C[C@H](NC(=O)[C@@H]1Cc2ccccc2CN1C(=O)[C@@H](N)CC(C)C)C(=O)O (H-Leu-[Tic]-Leu-OH) has an IC50 (Platelet [2]) of 8.17 nM, an IC50 (Platelet [6]) of 2.57 nM and an Activity (Rattus norvegicus [7]) of 19.53 mg. The IC50 (Platelet [9]) was 5.03 nM and the IC50 (Platelet [10]) was 10 nM.
For NCCCC[C@H](NC(=O)[C@@H]1Cc2ccccc2CN1C(=O)[C@@H](N)CCCCN)C(=O)O (H-Lys-[Tic]-Lys-OH), the IC50 (Platelet [2]) was 9.64 nM, the Activity (Rattus norvegicus [5]) was 19.72 mg and the IC50 (Platelet [6]) was 3.73 nM. It also gave an Activity (Rattus norvegicus [7]) of 18.65 mg, an IC50 (Platelet [9]) of 5.67 nM and an IC50 (Platelet [10]) of 8.98 nM.
Molecule CSCC[C@H](NC(=O)[C@@H]1Cc2ccccc2CN1C(=O)[C@@H](N)CCSC)C(=O)O (H-Met-[Tic]-Met-OH) has an IC50 (Platelet [2]) of 8.19 nM, an IC50 (Platelet [6]) of 3.42 nM and an Activity (Rattus norvegicus [7]) of 19.36 mg. The IC50 (Platelet [9]) was 4.91 nM and the IC50 (Platelet [10]) was 9.99 nM.
Molecule N[C@@H](Cc1ccccc1)C(=O)N1Cc2ccccc2C[C@H]1C(=O)N[C@@H](Cc1ccccc1)C(=O)O (H-Phe-[Tic]-Phe-OH) has an IC50 (Platelet [2]) of 7.84 nM, an IC50 (Platelet [6]) of 2.23 nM and an Activity (Rattus norvegicus [7]) of 22.51 mg. It also gave an IC50 (Platelet [9]) of 4.92 nM and an IC50 (Platelet [10]) of 8.87 nM.
Molecule N[C@@H](CO)C(=O)N1Cc2ccccc2C[C@H]1C(=O)N[C@@H](CO)C(=O)O (H-Ser-[Tic]-Ser-OH) has an IC50 (Platelet [2]) of 7.99 nM, an IC50 (Platelet [6]) of 2.17 nM and an Activity (Rattus norvegicus [7]) of 20.97 mg. The IC50 (Platelet [9]) was 5.36 nM and the IC50 (Platelet [10]) was 10.2 nM.
For C[C@@H](O)[C@H](N)C(=O)N1Cc2ccccc2C[C@H]1C(=O)N[C@H](C(=O)O)[C@@H](C)O (H-Thr-[Tic]-Thr-OH), the IC50 (Platelet [2]) was 10 nM, the Activity (Rattus norvegicus [3]) was “Dose-dependent effect” and the Activity (Rattus norvegicus [4]) was 20.95 mg. The Activity (Rattus norvegicus [5]) was 17.53 mg, the IC50 (Platelet [6]) was 2.89 nM and the Activity (Rattus norvegicus [7]) was 14.32 mg. For the same molecule, the Activity (Rattus norvegicus [8]) was 28.63 mg, the IC50 (Platelet [9]) was 4.14 nM and the IC50 (Platelet [10]) was 10.8 nM.
Molecule N[C@@H](Cc1ccc(O)cc1)C(=O)N1Cc2ccccc2C[C@H]1C(=O)N[C@@H](Cc1ccc(O)cc1)C(=O)O (H-Tyr-[Tic]-Tyr-OH) has an IC50 (Platelet [2]) of 8.83 nM, an IC50 (Platelet [6]) of 2.58 nM and an Activity (Rattus norvegicus [7]) of 18.79 mg. It also gave an IC50 (Platelet [9]) of 4.52 nM and an IC50 (Platelet [10]) of 9.84 nM.
In the case of CC(C)[C@H](N)C(=O)N1Cc2ccccc2C[C@H]1C(=O)N[C@H](C(=O)O)C(C)C (H-Val-[Tic]-Val-OH), the IC50 (Platelet [2]) is reported as 9.08 nM, the IC50 (Platelet [6]) is reported as 2.57 nM and the Activity (Rattus norvegicus [7]) is reported as 19.42 mg. For the same molecule, the IC50 (Platelet [9]) was 5.87 nM and the IC50 (Platelet [10]) was 9.25 nM.
With CC(=O)Oc1ccccc1C(=O)O [ASPIRIN] the Activity (Rattus norvegicus [12]) was 13.22 mg.
